# Data reported in ChEMBL document CHEMBL1142741, “Norpiperidine imidazoazepines as a new class of potent, selective, and nonsedative H1 antihistamines” (J Med Chem, 2005).
# Legend:
# [1] = Solubility in buffer (pH 10) at pH 10.2; type: physicochemical
# Procedure, shortened: (§1)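 Excess or stated amounts of solute were shaken in closed vials of solvent for 24 h at 20 °C, following Higuchi and Connors. For clear solutions, only pH was recorded and solubility was taken as solute added per solvent volume. Turbid samples were filtered through 0.45 µm, the filtrate pH was recorded, and concentration was measured by UV absorption.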
# [2] = Solubility in buffer (pH 2) at pH 4.8; type: physicochemical; procedure, shortened: as §1
# [3] = Solubility in simulated intestinal fluid at pH 10.1; type: physicochemical; procedure, shortened: as §1
# [4] = Solubility in buffer of (pH 8) at pH 9.0; type: physicochemical; conditions: buffer (pH 8); procedure, shortened: as §1
# [5] = Solubility in buffer (pH 4) at pH 5.4; type: physicochemical; procedure, shortened: as §1
# [6] = Solubility in simulated gastric fluid at pH 3.1; type: physicochemical; procedure, shortened: as §1
# [7] = Solubility in 0.1 M HCl at pH 2.7; type: physicochemical; procedure, shortened: as §1
# [8] = Solubility in 0.1 M NaOH at pH 13.0; type: physicochemical; procedure, shortened: as §1
# [9] = Solubility in buffer (pH 6) at pH 9.2; type: physicochemical; procedure, shortened: as §1
# Rattus norvegicus [10] = assay: Effective dose for blockade of skin reactions induced by histamine in rat by 2 hr after the subcutaneous administration; type: functional; conditions: sc
# Procedure, shortened: (§2)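 Male Wistar rats (200-240 g) were passively sensitized with intradermal ovalbumin-specific IgE serum; 50 h later histamine (50 µg), serotonin (0.1 µg) and Ascaris allergens (1/2 in saline) were injected intradermally at dorsal sites. Compound was given sc 2 h before challenge, with two observers' scores summed. Histamine and serotonin: inhibition score <4, blockade <3. PCA and Ascaris: score <3. ED50 by Finney's method, five animals per dose.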
# [11] = Solubility in buffer (pH 2) at pH 1.1; type: physicochemical; conditions: in the assay text read “pH 1.8” for “pH 1.1”; procedure, shortened: as §1
# Rattus norvegicus [12] = assay: Effective dose for the inhibition of 48/80-induced lethal anaphylactic reaction was determined in rat by 1 hour after subcutaneous administration; type: functional; conditions: sc
# Procedure, shortened: (§3)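 Compound or solvent was given sc 1 h or po 2 h beforehand at 10 mL/kg, dosed as base equivalents from a 0.04-10 mg/kg geometric series, five rats per dose.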
# [13] = Solubility in buffer (pH 10) at pH 4.3; type: physicochemical; procedure, shortened: as §1
# [14] = Solubility in simulated gastric fluid at pH 1.1; type: physicochemical; procedure, shortened: as §1
# Rattus norvegicus [15] = assay: Effective dose for inhibition of skin reactions induced by histamine in rat by 2 hr after the subcutaneous administration; type: functional; conditions: sc; procedure, shortened: as §2
# Canis familiaris [16] = assay: Peak effective dose for inhibition of skin reactions induced by Ascaris allergens in dog by 4 hr after the oral administration; conditions: Canis lupus familiaris
# [17] = Solubility in buffer (pH 8) at pH 3.8; type: physicochemical; procedure, shortened: as §1
# [18] = Solubility in water at pH 2.0; type: physicochemical; procedure, shortened: as §1
# Rattus norvegicus [19] = assay: Effective dose for blockade of skin reactions induced by Ascaris allergens in rat by 2 hr after the subcutaneous administration; type: functional; conditions: sc; procedure, shortened: as §2
# [20] = Partition coefficient (logP); type: physicochemical; conditions: octanol/water
# [21] = pKa1 value was determined; type: physicochemical; conditions: read-out: pKa1
# Rattus norvegicus [22] = assay: Effective dose for the inhibition of 48/80-induced lethal anaphylactic reaction was determined in rat by 2 hour after oral administration; type: functional; procedure, shortened: as §3
# Canis familiaris [23] = assay: Onset action against Ascaris allergens induced cutaneous reactions was determined by oral administration at four times the peak effect dose in dog; type: functional, Canis lupus familiaris
# Procedure, shortened: (§4)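 Beagle dogs of both sexes, selected for sensitivity to Ascaris allergens (ACF, 1/100 in saline), injected intradermally at three chest sites. Wheal diameter and skin thickness increase were read 15 min after injection, before and 1, 4, 20 and 72 h after oral dosing. Onset and duration were estimated graphically at four times the peak-effect dose.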
# [24] = pKa2 value was determined; type: physicochemical
# Procedure, shortened: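 logP was measured in octanol/pH 12 buffer; pKa was measured by the Sirius PCA 101 method.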
# [25] = Solubility in 0.1 M HCl at pH 1.0; type: physicochemical; procedure, shortened: as §1
# Rattus norvegicus [26] = assay: Effective dose for blockade of skin reactions induced by passive cutaneous anaphylaxis in rat by 2 hr after the subcutaneous administration; type: functional; conditions: sc; procedure, shortened: as §2
# Cavia porcellus [27] = assay: Effective dose for inhibition of skin reactions induced by histamine in guinea pig by 2 hr after the oral administration
# [28] = Solubility in water mg/mL; type: physicochemical; procedure, shortened: as §1
# [29] = Solubility in buffer (pH 6) at pH 4.2; type: physicochemical; procedure, shortened: as §1
# Cavia porcellus [30] = assay: Effective dose for inhibition of skin reactions induced by Ascaris allergens in guinea pig by 2 hr after the oral administration
# Rattus norvegicus [31] = assay: Effective dose for inhibition of skin reactions induced by serotonin in rat by 2 hr after the subcutaneous administration; type: functional; conditions: sc; procedure, shortened: as §2
# [32] = Solubility in 0.1 M NaOH at pH 12.6; type: physicochemical; procedure, shortened: as §1
# Cavia porcellus [33] = assay: Effective dose for blockade of skin reactions induced by histamine in guinea pig by 2 hr after the oral administration
# [34] = Solubility in buffer (pH 4) at pH 2.9; type: physicochemical; procedure, shortened: as §1
# Canis familiaris [35] = assay: Duration of action against Ascaris allergens induced cutaneous reactions was determined by oral administration at four times the peak effect dose in dog; type: functional, Canis lupus familiaris; procedure, shortened: as §4
# [36] = Solubility in simulated intestinal fluid at pH 2.3; type: physicochemical; procedure, shortened: as §1
# Histamine H1 receptor = Histamine H1 receptor (Homo sapiens, UniProt P35367); assay: Binding affinity for H1 histamine receptor expressed in CHO cells; type: cell-based
# Histamine H1 receptor, sequence (P35367 whole entry): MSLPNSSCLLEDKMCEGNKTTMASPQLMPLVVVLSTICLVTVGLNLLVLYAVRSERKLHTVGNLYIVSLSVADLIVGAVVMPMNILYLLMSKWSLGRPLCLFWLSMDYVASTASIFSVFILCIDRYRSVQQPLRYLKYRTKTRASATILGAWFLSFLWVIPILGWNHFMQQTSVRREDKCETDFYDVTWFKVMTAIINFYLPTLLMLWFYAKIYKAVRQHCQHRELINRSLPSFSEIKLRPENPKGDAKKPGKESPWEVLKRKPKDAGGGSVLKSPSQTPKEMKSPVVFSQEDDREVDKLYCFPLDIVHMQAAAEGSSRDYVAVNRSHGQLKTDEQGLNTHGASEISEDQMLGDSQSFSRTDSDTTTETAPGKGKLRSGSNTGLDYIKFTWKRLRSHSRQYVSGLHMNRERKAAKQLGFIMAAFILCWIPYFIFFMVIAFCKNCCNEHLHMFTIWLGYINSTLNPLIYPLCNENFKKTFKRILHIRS
# Cavia porcellus [37] = assay: Effective dose for inhibition of skin reactions induced by substance P in guinea pig by 2 hr after the oral administration
# Rattus norvegicus [38] = assay: Effective dose for the inhibition of 48/80-induced lethal anaphylactic reaction was determined in rat by 2 hours after oral administration; type: functional; procedure, shortened: as §3
SMILES,ED50 (Rattus norvegicus [10]) [mg/kg],ED50 (Rattus norvegicus [12]) [mg/kg],ED50 (Rattus norvegicus [15]) [mg/kg],ED50 (Canis familiaris [16]) [mg/kg],ED50 (Rattus norvegicus [19]) [mg/kg],logP [20],pKa [21],ED50 (Rattus norvegicus [22]) [mg/kg],Time (Canis familiaris [23]) [h],ED50 (Rattus norvegicus [26]) [mg/kg],ED50 (Cavia porcellus [27]) [mg/kg],ED50 (Cavia porcellus [30]) [mg/kg],ED50 (Rattus norvegicus [31]) [mg/kg],ED50 (Cavia porcellus [33]) [mg/kg],Time (Canis familiaris [35]) [h],Ki (Histamine H1 receptor) [nM],ED50 (Cavia porcellus [37]) [mg/kg],also measured
Cl.NC(=O)c1cnc2n1CCc1ccccc1C21CCNCC1,–,–,–,–,–,–,–,–,–,–,–,–,–,–,–,–,–,solubility [1]: 1650 µg/mL; solubility [2]: > 20 mg/mL; solubility [3]: 1690 µg/mL; solubility [4]: 12.2 mg/mL; solubility [5]: > 20 mg/mL; solubility [6]: > 20 mg/mL; solubility [7]: > 20 mg/mL; solubility [8]: 930 µg/mL; solubility [9]: 8040 µg/mL
Cl.Cl.NC(=O)c1cnc2n1CCc1ccccc1C21CCNCC1 [VAPITADINE DIHYDROCHLORIDE],1.4,0.056,0.51,0.024,2.7,1.18,9.88,1.2,<1,2.3,0.1,1.2,> 10,0.14,21,19,1.6,solubility [11]: > 20 mg/mL; solubility [13]: > 20 mg/mL; solubility [14]: > 20 mg/mL; solubility [17]: > 20 mg/mL; solubility [18]: > 20 mg/mL; pKa ([24]; read-out: pKa2): 3; solubility [25]: > 20 mg/mL; solubility [28]: > 20 mg/mL; solubility [29]: > 20 mg/mL; solubility [32]: 3090 µg/mL; solubility [34]: > 20 mg/mL; solubility [36]: > 20 mg/mL
Cn1ccc2c1CCn1ccnc1C2=C1CCNCC1,0.13,0.028,0.08,0.038,0.13,1.25,9.85,–,<1,0.08,0.24,8.7,> 0.16,0.96,35,22,1.7,Pka2 [24]: 6.52; ED50 (Rattus norvegicus [38]): 0.76 mg/kg
Cl.Cl.O=C(O)COCCN1CCN([C@H](c2ccccc2)c2ccc(Cl)cc2)CC1 [LEVOCETIRIZINE DIHYDROCHLORIDE],0.68,–,0.68,0.14,3.6,–,–,1.2,<1,2.7,0.046,> 2.5,> 10,0.14,30,–,> 2.5,–
Cn1ccc2c1C(=O)Cn1ccnc1C2=C1CCNCC1,0.95,0.037,0.55,0.018,2.9,–,–,0.34,<1,0.42,0.02,0.42,> 10,0.08,13,12,> 2.5,–
CCOC(=O)N1CCC(=C2c3ccc(Cl)cc3CCc3cccnc32)CC1 [LORATADINE],1.8,0.29,0.89,0.2,2.7,–,–,0.22,<1,1.6,0.08,0.42,6.2,0.32,33,–,2.2,–
